The test system of assay [1] is PC-3. The assay can be described thus: Cytotoxicity against human PC3 cells after 48 hrs by SRB assay. The settings on record: PC-3, 48 h. Format: functional, cell-based. A digest of the protocol:
(§1)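 SRB assay over 48 h, with a concentration range up to 50 μM, in cells pre-plated at set densities. PC-3 cells were grown in RPMI 1640 with 10% FBS and 50 µg/mL gentamicin. DU 145 cells were grown in Richter's IMEM with 10% FBS and 25 µg/mL gentamicin. The IC50 is the 50% growth-inhibition concentration, averaged over two independent triplicate experiments.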

For a further assay, the species on record is Homo sapiens. The assay can be described thus: Disruption of microtubules in human MDA-MB-435 after 1 hr by immunoblotting technique.
In assay [2] the test system is PC-3. The assay is described as follows: Effect on cell cycle distribution in human PC3 cells at 50 uM after 18 hrs by flow cytometry. Format: functional, cell-based. Background: In flow cytometry, cells or beads pass a laser one at a time.
The next assay concerns DU-145. The assay is described as follows: Cytotoxicity against human DU145 cells after 48 hrs by SRB assay. It is filed as functional, cell-based. To be noted: DU-145, 48 h. In outline: as §1
On the technique in general: Sulforhodamine B stains cellular protein and so reports cell mass.

Assay [3] concerns PC-3. The assay can be described thus: Cytotoxicity against human PC3 cells at 50 uM after 48 hrs by SRB assay. It is filed as functional, cell-based. In outline: as §1

The source made the active and inactive calls. The calls are words filed in the database; no cut-off is given here.

As for `O=C1OC[C@@H]2Cc3cc4c(cc3[C@@H](c3ccc5c(c3)OCO5)[C@@H]12)OCO4` [POLYGAMAIN], the IC50 (usually the point on the concentration scale where inhibition reaches its midpoint) in the assay with PC-3 [1] came to 0.0706 µM. Besides, the result in the assay filed under Homo sapiens was Active.

For `COc1cc(-c2cc(=O)c3c(O)c(OC)c(O)cc3o2)ccc1OCC=C(C)C` [AMYRISIN C], the outcome with PC-3 [2] and in the assay filed under Homo sapiens was inactive. In addition, the IC50 with PC-3 [1] and in the assay with DU-145 was 23 µM throughout.

In the case of `C=C(C)C(O)COc1ccc(-c2cc(=O)c3c(O)c(OC)c(O)cc3o2)cc1` (stereo unspecified) [AMYRISIN B], the IC50 in the assay with PC-3 [1] and with DU-145 was 17.5 µM in each case. The outcome in the assay listed under Homo sapiens was inactive.

With `COc1c(O)cc2oc(-c3ccc(OCC=C(C)C)cc3)cc(=O)c2c1O`, the result with PC-3 [3] and in the assay listed under Homo sapiens was inactive.
